Measurements: article PMC2225614 (The Journal of General Physiology, 2001)
Where a chain is given by its changes, count along the chain named.

Assays:
Format in all cases: biochemical, bovine/rat
[1] = target: T1, CHM23 (OLFα with RETα part of pore, S6 and part of C-linker) (Rattus norvegicus, UniProt Q00195, C329S/E325K/E350S/F357A/H396Q/I327V/I356V/K348R/K390R/L353F/Q399H/T383A/V373I/V394I); assay: Genistein inhibition of closed chimeric channel CHM23
T1 sequence (Q00195 1-664 E325K/I327V/C329S/K348R/E350S/L353F/I356V/F357A/V373I/T383A/K390R/V394I/H396Q/Q399H): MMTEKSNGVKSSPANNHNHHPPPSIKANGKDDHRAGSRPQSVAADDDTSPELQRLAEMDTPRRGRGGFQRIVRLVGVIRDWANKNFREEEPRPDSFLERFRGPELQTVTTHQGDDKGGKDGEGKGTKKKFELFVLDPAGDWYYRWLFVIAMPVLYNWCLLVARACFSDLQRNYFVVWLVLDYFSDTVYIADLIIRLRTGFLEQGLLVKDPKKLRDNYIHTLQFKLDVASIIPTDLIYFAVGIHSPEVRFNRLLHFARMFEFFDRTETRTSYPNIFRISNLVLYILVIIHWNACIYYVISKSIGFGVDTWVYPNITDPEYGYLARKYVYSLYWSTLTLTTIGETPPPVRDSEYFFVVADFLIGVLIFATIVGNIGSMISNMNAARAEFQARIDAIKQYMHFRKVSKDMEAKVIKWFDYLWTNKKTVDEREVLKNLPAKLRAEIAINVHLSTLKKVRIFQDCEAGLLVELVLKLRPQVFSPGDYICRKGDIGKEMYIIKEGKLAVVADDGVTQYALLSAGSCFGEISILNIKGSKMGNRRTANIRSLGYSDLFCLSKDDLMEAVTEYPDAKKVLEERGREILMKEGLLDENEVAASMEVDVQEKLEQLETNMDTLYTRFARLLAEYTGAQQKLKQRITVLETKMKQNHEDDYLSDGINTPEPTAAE
Method in brief: (§1)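 Chimeric RETα/OLFα channels were expressed in Xenopus oocytes (50 nl of 50 ng/μl RNA, 2–7 d), and the vitelline membrane was removed. Inside-out patches were bathed in symmetrical 115 mM NaCl, 5 mM EGTA, 1 mM EDTA, 5 mM HEPES, pH 7.5, held at −75 mV. Test compound was preapplied 1 min to closed channels, then saturating 2 mM cGMP; residual current normalized to Imax.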

[2] = target: T2, CHM35 (RETα with Q417 substituted with a histidine) (Bos taurus, UniProt Q00194, Q417H); assay: Genistein inhibition of closed chimeric channel CHM35; details: closed channels
T2 sequence (Q00194 1-690 Q417H): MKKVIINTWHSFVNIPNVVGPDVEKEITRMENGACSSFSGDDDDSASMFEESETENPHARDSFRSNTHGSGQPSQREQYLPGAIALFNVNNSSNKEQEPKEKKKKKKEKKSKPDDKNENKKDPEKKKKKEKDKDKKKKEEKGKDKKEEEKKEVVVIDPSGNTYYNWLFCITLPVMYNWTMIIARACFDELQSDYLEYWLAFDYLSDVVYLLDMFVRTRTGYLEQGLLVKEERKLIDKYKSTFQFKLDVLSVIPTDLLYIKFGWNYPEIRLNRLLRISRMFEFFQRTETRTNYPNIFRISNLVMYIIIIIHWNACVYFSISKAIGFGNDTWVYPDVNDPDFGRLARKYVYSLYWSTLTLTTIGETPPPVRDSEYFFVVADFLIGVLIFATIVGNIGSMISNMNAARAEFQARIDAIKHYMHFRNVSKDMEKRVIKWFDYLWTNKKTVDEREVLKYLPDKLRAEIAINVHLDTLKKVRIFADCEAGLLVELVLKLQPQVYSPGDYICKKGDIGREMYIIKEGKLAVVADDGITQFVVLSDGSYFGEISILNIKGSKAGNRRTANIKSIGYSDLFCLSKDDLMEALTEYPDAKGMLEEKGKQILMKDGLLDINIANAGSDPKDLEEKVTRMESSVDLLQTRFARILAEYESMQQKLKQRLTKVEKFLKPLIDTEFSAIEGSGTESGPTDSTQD
Method in brief: as §1

[3] = target: T3, CHM25 (RETα with H420 substituted with an asparagine) (Bos taurus, UniProt Q00194, H420Q); assay: Genistein inhibition of closed chimeric channel CHM25; details: genistein applied on closed channels
T3 sequence (Q00194 1-690 H420Q): T2 sequence (Q00194 1-690 Q417H) with H417Q, H420Q
Method in brief: as §1

inhibition of closed channels [1]: 99% | genistein inhibition [2]: did not reduce genistein inhibition | genistein inhibition [3]: complete inhibition
SMILES: O=c1c(-c2ccc(O)cc2)coc2cc(O)cc(O)c12 [genistein]
